Data: ChEMBL document CHEMBL4627246, “Pyroglutamide-Based P2X7 Receptor Antagonists Targeting Inflammatory Bowel Disease” (J Med Chem, 2020)
Activity calls are given as the source filed them. The rule behind the calls is not given here.

What was measured:
[1] = target: T1, P2X purinoceptor 7 (Homo sapiens) (UniProt Q99572); experiment: Antagonist activity at P2X7 receptor in human THP-1 cells assessed as inhibition of LPS and BzATP-induced IL-1beta production at 10^-5 mol/L pretreated with compound followed by LPS/BzATP addition and measured after 2 to 6 hrs by ELISA; type: cell-based
T1 sequence (whole entry): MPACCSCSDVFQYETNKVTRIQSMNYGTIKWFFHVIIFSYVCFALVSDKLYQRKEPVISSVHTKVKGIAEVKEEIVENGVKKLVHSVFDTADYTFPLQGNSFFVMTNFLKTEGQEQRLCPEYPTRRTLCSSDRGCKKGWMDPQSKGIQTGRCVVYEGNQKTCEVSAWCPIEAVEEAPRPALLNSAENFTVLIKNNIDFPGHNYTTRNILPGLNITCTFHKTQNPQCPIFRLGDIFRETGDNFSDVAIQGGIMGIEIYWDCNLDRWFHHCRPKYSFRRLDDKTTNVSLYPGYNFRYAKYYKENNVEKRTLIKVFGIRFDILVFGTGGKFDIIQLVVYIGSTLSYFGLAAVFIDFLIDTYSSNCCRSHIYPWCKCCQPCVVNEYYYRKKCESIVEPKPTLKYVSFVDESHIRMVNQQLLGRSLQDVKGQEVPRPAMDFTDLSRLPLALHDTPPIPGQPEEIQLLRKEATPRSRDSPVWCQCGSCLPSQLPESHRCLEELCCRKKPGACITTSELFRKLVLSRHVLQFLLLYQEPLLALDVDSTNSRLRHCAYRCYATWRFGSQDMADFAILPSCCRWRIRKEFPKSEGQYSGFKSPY
Outline: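 THP-1 monocytes grown in RPMI 1640 + 10% FCS, differentiated to macrophages with PMA (100nM); 10^6 cells pretreated with antagonist at 10^-5 mol/L, then exposed to LPS 10 μmol/L plus BzATP 70 μmol/L at 37 °C, 5% CO2; IL1β quantified by ELISA in samples at 2, 4 and 6 h; mean ± SD, significance P<0.05.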

P2X purinoceptor 7 = target: T2, P2X purinoceptor 7 (Homo sapiens, UniProt Q99572); experiment: Displacement of [3H]-A804598 from human P2X7 expressed in human HEK293 cell membrane incubated for 1 hr by microplate scintillation counting method; type: cell membranes
T2 sequence (Q99572 whole entry): T1 sequence (whole entry)

[2] = target: T1, P2X purinoceptor 7 (Homo sapiens); experiment: Antagonist activity at P2X7 receptor in human THP-1 cells assessed as inhibition of LPS and BzATP-induced IL-1beta production at 10^-6 mol/L pretreated with compound followed by LPS/BzATP addition and measured after 2 to 6 hrs by ELISA; type: cell-based; details: TDE = time-dependent effect
Outline: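 PMA (100nM)-differentiated THP-1 macrophages (RPMI 1640, 10% FCS), 10^6 cells, pretreated with antagonist at […], then challenged with LPS 10 μmol/L and BzATP 70 μmol/L at 37 °C, 5% CO2; IL1β measured by ELISA, including the 6 h point; mean ± SD, P<0.05 significant.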

[3] = target: T1, P2X purinoceptor 7 (Homo sapiens); experiment: Inhibition of human P2X7 expressed in human HEK293 cells assessed as reduction in BzATP-stimulated TO-PRO-3 incorporation at 10 uM preincubated with compound and TO-PRO-3 for 15 mins prior to BzATP addition and measured after 1 hr by Fluo-3AM dye based flow cytometry relative to control; type: cell-based
Outline: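 HEK-293 cells overexpressing human P2RX7 loaded with Fluo-3 AM, then incubated with TO-PRO-3 (large pore uptake) and propidium iodide (viability) plus compound (10⁻⁵ M single point) for 15 min before BzATP 100 µM. After 1 h, flow cytometry; percentage of Fluo-3/TO-PRO-3 double-positive cells calculated. Mean of n ≥ 2 with positive control.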

HEK293 = experiment: Cytotoxicity against human HEK293 cells assessed as reduction in cell viability at 10^-5 mol/L incubated for 72 hrs; type: cell-based; details: hek293, 72 h, 10 µM
Outline: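 Wild-type and P2RX7-transfected HEK293 cells exposed to compound for 72 hours; viability compared against untreated control.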

[4] = target: T1, P2X purinoceptor 7 (Homo sapiens); experiment: Antagonist activity at P2X7R in human THP1 cells assessed as inhibition of LPS and BzATP-induced IL-1beta expression by measuring increase in proIL-1beta expression in cell supernatant extract at 10^-6 mol/L pretreated with compound followed by LPS/BzATP addition and measured after 6 hrs by Western blot analysis; type: cell-based; details: THP-1
[5] = Metabolic stability in human liver microsomes assessed as half life at 0.2 mg/ml incubated for 60 mins by UPLC/MS-MS analysis; type: ADME, Microsome
[6] = target: T1, P2X purinoceptor 7 (Homo sapiens); experiment: Antagonist activity at P2X7R in human THP1 cells assessed as inhibition of LPS and BzATP-induced mature form of IL-1beta expression in whole cell extract at 10^-6 mol/L pretreated with compound followed by LPS/BzATP addition and measured after 2 to 6 hrs by Western blot analysis; type: cell-based; details: THP-1
[7] = Metabolic stability in human liver microsomes assessed as intrinsic clearance at 0.2 mg/ml incubated for 60 mins by UPLC/MS-MS analysis; type: ADME, Microsome; details: read-out: CLH
[8] = Metabolic stability in human hepatocytes; type: ADME, cell-based, Hepatocyte
[9] = Drug metabolism in mouse measured after 40 mins; type: ADME; details: read-out: Drug metabolism
[10] = target: T1, P2X purinoceptor 7 (Homo sapiens); experiment: Antagonist activity at P2X7R in human THP1 cells assessed as inhibition of LPS and BzATP-induced ROS production at 10^-5 mol/L pretreated with compound followed by LPS/BzATP addition and measured up to 5 hrs by kinetic chemiluminescence based fluorometric analysis; type: cell-based; details: THP-1
Outline: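 PMA-differentiated THP-1 macrophages (10^5 cells) in RPMI 1640 + 10% FBS pretreated with antagonist at 10^-5 mol/L, then LPS 10 μmol/L plus BzATP 70 μmol/L at 37 °C, 5% CO2; horseradish peroxidase (50 μg/mL) and luminol (50 μM) mixture added, chemiluminescence read on a fluorometer; cell-free H2O2 serves as positive control.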

[11] = target: T1, P2X purinoceptor 7 (Homo sapiens); experiment: Antagonist activity at P2X7R in human THP1 cells assessed as inhibition of LPS and BzATP-induced mature form of IL-1beta expression in cells supernatant at 10^-6 mol/L pretreated with compound followed by LPS/BzATP addition and measured after 2 to 6 hrs by Western blot analysis; type: cell-based; details: THP-1
[12] = Solubility of compound in saline at 1mg/ml; type: physicochemical; details: buffer
[13] = target: T3, P2X purinoceptor 1 (Homo sapiens) (UniProt P51575); experiment: Antagonist activity at P2X1 receptor in human platelet assessed as inhibition of thrombin-induced platelet aggregation at 10 '-5 to 10^-6 mol/L pretreated with compound and LPS/BzATP for 10 mins followed by thrombin addition and measured for 8 mins by aggregometry analysis; type: cell-based
T3 sequence (whole entry): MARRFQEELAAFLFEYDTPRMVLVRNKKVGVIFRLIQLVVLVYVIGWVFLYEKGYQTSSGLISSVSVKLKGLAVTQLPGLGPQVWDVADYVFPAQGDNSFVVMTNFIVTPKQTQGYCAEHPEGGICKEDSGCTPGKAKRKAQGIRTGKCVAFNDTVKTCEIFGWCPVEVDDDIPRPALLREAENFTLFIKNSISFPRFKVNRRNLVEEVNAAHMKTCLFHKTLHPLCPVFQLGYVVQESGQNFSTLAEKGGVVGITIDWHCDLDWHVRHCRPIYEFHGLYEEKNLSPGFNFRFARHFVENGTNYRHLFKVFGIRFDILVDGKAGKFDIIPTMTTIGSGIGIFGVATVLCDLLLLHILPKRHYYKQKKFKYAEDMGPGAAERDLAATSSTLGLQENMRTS

Mus musculus [14] = experiment: Antiinflammatory activity against DSS-induced colitis C57BL/6J mouse model assessed as areas of normal colonic mucosa with straight and larger crypts on muscularis mucosa at 2.5 mg/kg, ip administered daily and measured after day 14 by hematoxylin and eosin staining based microscopic analysis; type: functional, organism-based
Outline: (§1)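 DSS colitis in WT mice: 3.8% DSS in drinking water days 1–5, then tap water for 10 days; compound 2.5 mg/kg given i.p. daily in 10% DMSO/PBS; cohorts of 10 mice per group, placebo as comparator; weight loss and clinical disease score tracked; colon sections at day 14 stained with H&E and histologically scored; data as mean ± SEM.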

[15] = target: T1, P2X purinoceptor 7 (Homo sapiens); experiment: Antagonist activity at P2X7R in human THP1 cells assessed as inhibition of LPS and BzATP-induced cell death at 10^-6 mol/L pretreated with compound followed by LPS/BzATP addition and measured after 4 hrs by sytox green dye based flow cytometry; details: THP-1
[16] = target: T1, P2X purinoceptor 7 (Homo sapiens); experiment: Antagonist activity at P2X7R in human THP1 cells assessed as inhibition of LPS and BzATP-induced ROS production at 10^-6mol/L pretreated with compound followed by LPS/BzATP addition and measured after 4 hrs by kinetic chemiluminescence based fluorometric analysis; type: cell-based; details: THP-1
Outline: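 Differentiated THP-1 macrophages (10^5 cells, RPMI 1640 + 10% FBS) pretreated with antagonist at 10^-6 mol/L before LPS (10 μmol/L) and BzATP (70 μmol/L), 37 °C, 5% CO2; ROS detected as luminol (50 μM)/horseradish peroxidase (50 μg/mL) chemiluminescence on a fluorometer; H2O2 without cells as positive control.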

Mus musculus [17] = experiment: Antiinflammatory activity against DSS-induced colitis C57BL/6J mouse model assessed as decrease in inflammation level in colon at 2.5 mg/kg, ip administered daily and measured after day 14 by hematoxylin and eosin staining based microscopic analysis; type: functional; details: 336 h; outline: as §1
[18] = target: T1, P2X purinoceptor 7 (Homo sapiens); experiment: Antagonist activity at P2X7R in human THP1 cells assessed as inhibition of LPS and BzATP-induced cell death at 10^-6 mol/L pretreated with compound followed by LPS/BzATP addition and measured after 6 hrs by sytox green dye based flow cytometry; details: THP-1

Compound | inhibition [1] | IC50 (P2X purinoceptor 7) [µM] | Ki (P2X purinoceptor 7) [µM] | inhibition [2] | inhibition [3] [%] | Activity (HEK293) | half-life [5] [min] | microsomal CLint [7] [µL/min/mg] | Stability [8] | metabolised at 40 min [9] [%] | inhibition [10] | solubility [12] | Activity [13] | other results
O=C(NCc1cccc(C(F)(F)F)c1Cl)[C@@H]1CCC(=O)N1c1cccs1 | Active | 0.218 | 0.044 | Tde | 100 | Non-Toxic | 3.8 | 530 | Unstable | 99.7 | Active | Insoluble | inactive | inhibition [4]: Active; inhibition [6]: Active; inhibition [11]: Active
O=C(NCc1ccc(Cl)cc1Cl)[C@@H]1CCC(=O)N1c1ccoc1 | Active | 0.422 | 0.086 | Tde | 85 | Non-Toxic | 2.9 | 630 | Unstable | 99.9 | Active | Insoluble | inactive | –
CN1C(=O)CC[C@H]1C(=O)NCc1ccc(Cl)cc1Cl | Active | 0.862 | 0.176 | Tde | 100 | – | 619 | 3.6 | Stable | 5.1 | Active | – | – | Activity (Mus musculus [14]): Active; inhibition [15]: Active; inhibition [16]: Active; inhibition in vivo at 2.5 mg/kg (Mus musculus [17]): 42 to 50%; inhibition [18]: inactive
O=C(NCc1ccc(Cl)cc1Cl)[C@@H]1CCC(=O)N1c1ccco1 | Active | 0.575 | 0.118 | Tde | 94 | Non-Toxic | 5.2 | 411 | Unstable | 99.2 | Active | Insoluble | inactive | –
